Source: ChEMBL document CHEMBL4609999, “Novel alkoxyamide-based histone deacetylase inhibitors reverse cisplatin resistance in chemoresistant cancer cells” (Bioorg Med Chem, 2020)
Activity calls are given as the source filed them. The calls are words filed in the database; no cut-off is given here.

Legend:
[1] = target: Histone deacetylase; assay: Inhibition of HDAC in human A2780 cells; format: cell-based
[2] = target: T1, Histone deacetylase 8 (Homo sapiens, UniProt Q9BY41); assay: Inhibition of recombinant human HDAC8
T1 sequence (Q9BY41 whole entry): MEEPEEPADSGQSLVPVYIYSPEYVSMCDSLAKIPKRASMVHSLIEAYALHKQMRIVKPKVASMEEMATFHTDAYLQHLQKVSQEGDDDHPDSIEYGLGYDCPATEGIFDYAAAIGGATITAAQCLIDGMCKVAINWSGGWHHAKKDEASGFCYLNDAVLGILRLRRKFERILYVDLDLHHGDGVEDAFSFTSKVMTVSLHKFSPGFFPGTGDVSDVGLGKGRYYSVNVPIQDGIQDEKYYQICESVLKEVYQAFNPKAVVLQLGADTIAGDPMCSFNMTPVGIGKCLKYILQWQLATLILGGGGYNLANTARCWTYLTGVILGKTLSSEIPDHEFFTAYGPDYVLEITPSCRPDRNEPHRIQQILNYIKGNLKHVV

[3] = target: Histone deacetylase 4 (Homo sapiens, UniProt P56524); assay: Inhibition of recombinant human HDAC4
[4] = test system: CAL-27; assay: Cytotoxicity against human CAL27 cells assessed as reduction in cell viability by MTT assay; format: functional, cell-based
[5] = target: T2, Protein deacetylase HDAC6 (Homo sapiens, UniProt Q9UBN7); assay: Inhibition of recombinant human HDAC6
T2 sequence (Q9UBN7 whole entry): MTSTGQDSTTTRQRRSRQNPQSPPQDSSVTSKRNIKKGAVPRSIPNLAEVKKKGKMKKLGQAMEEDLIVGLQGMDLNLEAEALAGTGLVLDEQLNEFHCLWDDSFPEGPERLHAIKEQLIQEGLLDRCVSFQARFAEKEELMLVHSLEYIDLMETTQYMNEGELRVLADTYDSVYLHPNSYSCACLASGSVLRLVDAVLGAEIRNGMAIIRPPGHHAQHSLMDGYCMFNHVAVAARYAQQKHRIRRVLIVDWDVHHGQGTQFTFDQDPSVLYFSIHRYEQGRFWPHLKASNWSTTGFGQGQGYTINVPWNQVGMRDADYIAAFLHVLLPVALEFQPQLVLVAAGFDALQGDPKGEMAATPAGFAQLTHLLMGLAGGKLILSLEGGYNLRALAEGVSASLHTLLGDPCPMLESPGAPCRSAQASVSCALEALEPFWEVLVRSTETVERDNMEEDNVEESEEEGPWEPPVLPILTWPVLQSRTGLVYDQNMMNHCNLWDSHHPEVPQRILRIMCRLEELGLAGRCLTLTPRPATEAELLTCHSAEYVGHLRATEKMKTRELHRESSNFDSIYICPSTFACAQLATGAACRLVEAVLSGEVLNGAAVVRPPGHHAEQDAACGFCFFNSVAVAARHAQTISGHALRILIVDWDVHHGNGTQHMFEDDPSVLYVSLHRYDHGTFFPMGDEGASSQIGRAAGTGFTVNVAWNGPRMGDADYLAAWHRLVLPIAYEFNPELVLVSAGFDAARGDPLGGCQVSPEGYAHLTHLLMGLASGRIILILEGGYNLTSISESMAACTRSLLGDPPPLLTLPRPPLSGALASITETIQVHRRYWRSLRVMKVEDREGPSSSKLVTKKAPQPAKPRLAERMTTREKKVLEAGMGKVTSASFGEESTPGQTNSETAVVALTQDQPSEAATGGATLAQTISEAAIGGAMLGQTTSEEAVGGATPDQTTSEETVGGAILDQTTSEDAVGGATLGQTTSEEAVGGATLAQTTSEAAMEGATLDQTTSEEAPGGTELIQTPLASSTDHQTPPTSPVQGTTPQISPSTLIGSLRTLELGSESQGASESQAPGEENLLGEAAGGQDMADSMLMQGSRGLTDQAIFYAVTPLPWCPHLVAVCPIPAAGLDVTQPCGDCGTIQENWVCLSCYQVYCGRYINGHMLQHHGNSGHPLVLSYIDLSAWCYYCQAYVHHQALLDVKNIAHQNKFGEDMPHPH

[6] = test system: A2780; assay: Cytotoxicity against human A2780 cells assessed as reduction in cell viability by MTT assay; format: functional, cell-based
[7] = target: Histone deacetylase 2 (Homo sapiens, UniProt Q92769); assay: Inhibition of recombinant human HDAC2
[8] = target: Histone deacetylase; assay: Inhibition of HDAC in human Cal27 cells; format: cell-based; conditions: cal-27
[9] = test system: CAL-27; assay: Potentiation of cisplatin-induced cytotoxicity against human CAL27 cells assessed as shift factor by measuring ratio of cisplatin IC50 to cisplatin IC50 in presence of compound at 0.4 uM incubated for 72 hrs followed by cisplatin addition and measured after 72 hrs by MTT assay; format: functional
Summary of the method: (§1)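 MTT shift assay. Cal27 cells received HDACi at 0.2, 0.4 or 1.4 µM; Cal27CisR cells received 0.8 or 6 µM. Cells were incubated 72 h with a cisplatin range. Shift factor = cisplatin IC50 alone / cisplatin IC50 with HDACi, significance by t-test (p<0.05). Pooled mean of ≥3 experiments, each in triplicate.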

[10] = species on record: Homo sapiens; assay: Induction of apoptosis in human Cal27CisR cells assessed as increase in caspase 3/7 activation at 0.8 uM incubated for 24 hrs by Hoechst 33342 staining based fluorescence assay; format: functional, cell-based
[11] = target: T3, Protein deacetylase HDAC6 (Homo sapiens) (UniProt Q9UBN7); assay: Inhibition of HDAC6 in human Cal27CisR cells assessed as increase in acetylated alpha-tubulin at 1.5 uM incubated for 24 hrs by immunoblot analysis; format: cell-based
T3 sequence (whole entry): T2 sequence (Q9UBN7 whole entry)
Summary of the method: (§2)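 Cal27 and Cal27CisR cells incubated 24 h with vehicle or with inhibitor at 1.5, 3 or 5 µM. Western blot for α-tubulin, acetyl-α-tubulin and acetyl-histone H3.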

[12] = test system: CAL-27; assay: Induction of apoptosis in human CAL27 cells assessed as increase in caspase 3/7 activation at 0.8 uM incubated for 24 hrs by Hoechst 33342 staining based fluorescence assay; format: functional, cell-based
[13] = target: T3, Protein deacetylase HDAC6 (Homo sapiens); assay: Inhibition of HDAC6 in human CAL27 cells assessed as increase in acetylated alpha-tubulin at 1.5 uM incubated for 24 hrs by immunoblot analysis; format: cell-based; conditions: CAL-27; summary of the method: as §2
[14] = species on record: Homo sapiens; assay: Potentiation of cisplatin-induced apoptosis in human Cal27CisR cells assessed as increase in caspase 3/7 activation at 0.8 uM incubated for 24 hrs followed by cisplatin addition by Hoechst 33342 staining based fluorescence assay; format: functional, cell-based
Summary of the method: (§3)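 Cal27 cells pretreated with HDACi at 0.4, 0.8 or 2.8 µM, then 24 h more with 3 µM cisplatin. Cal27CisR cells pretreated at 0.8 or 8 µM, then 24 h with 25 µM cisplatin. 100 µM cisplatin as positive control. Active caspase 3/7 imaged by green fluorescence, nuclei counterstained with Hoechst 33342 (blue).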

[15] = Potentiation of cisplatin-induced cytotoxicity against human Cal27CisR cells assessed as shift factor by measuring ratio of cisplatin IC50 to cisplatin IC50 in presence of compound at 0.8 uM incubated for 72 hrs followed by cisplatin addition and measured after 72 hrs by MTT assay; format: functional; summary of the method: as §1
[16] = target: T4, Class 1 histone deacetylase (Homo sapiens) (UniProt Q13547+O15379+Q92769+Q9BY41); assay: Inhibition of class 1 histone deacetylase in human Cal27CisR cells assessed as increase in H3 histone acetylation at 1.5 uM incubated for 24 hrs by immunoblot analysis; format: cell-based; summary of the method: as §2
[17] = test system: CAL-27; assay: Potentiation of cisplatin-induced apoptosis in human CAL27 cells assessed as increase in caspase 3/7 activation at 0.8 uM incubated for 24 hrs followed by cisplatin addition by Hoechst 33342 staining based fluorescence assay; format: functional, cell-based; summary of the method: as §3
[18] = target: T4, Class 1 histone deacetylase (Homo sapiens); assay: Inhibition of class 1 histone deacetylase in human CAL27 cells assessed as increase in H3 histone acetylation at 1.5 uM incubated for 24 hrs by immunoblot analysis; format: cell-based; conditions: CAL-27; summary of the method: as §2
[19] = species on record: Homo sapiens; assay: Potentiation of cisplatin-induced apoptosis in human Cal27CisR cells assessed as increase in caspase 3/7 activation at 8 uM incubated for 24 hrs followed by cisplatin addition by Hoechst 33342 staining based fluorescence assay; format: functional, cell-based; summary of the method: as §3
[20] = test system: CAL-27; assay: Potentiation of cisplatin-induced cytotoxicity against human CAL27 cells assessed as shift factor by measuring ratio of cisplatin IC50 to cisplatin IC50 in presence of compound at 1.4 uM incubated for 72 hrs followed by cisplatin addition and measured after 72 hrs by MTT assay; format: functional; summary of the method: as §1
[21] = target: T4, Class 1 histone deacetylase (Homo sapiens); assay: Inhibition of class 1 histone deacetylase in human CAL27 cells assessed as increase in H3 histone acetylation at 5 uM incubated for 24 hrs by immunoblot analysis; format: cell-based; conditions: CAL-27; summary of the method: as §2
[22] = target: T3, Protein deacetylase HDAC6 (Homo sapiens); assay: Inhibition of HDAC6 in human Cal27CisR cells assessed as increase in acetylated alpha-tubulin at 5 uM incubated for 24 hrs by immunoblot analysis; format: cell-based; summary of the method: as §2
[23] = test system: CAL-27; assay: Induction of apoptosis in human CAL27 cells assessed as increase in caspase 3/7 activation at 2.8 uM incubated for 24 hrs by Hoechst 33342 staining based fluorescence assay; format: functional, cell-based
[24] = target: T4, Class 1 histone deacetylase (Homo sapiens); assay: Inhibition of class 1 histone deacetylase in human Cal27CisR cells assessed as increase in H3 histone acetylation at 5 uM incubated for 24 hrs by immunoblot analysis; format: cell-based; summary of the method: as §2
[25] = Potentiation of cisplatin-induced cytotoxicity against human Cal27CisR cells assessed as shift factor by measuring ratio of cisplatin IC50 to cisplatin IC50 in presence of compound at 6 uM incubated for 72 hrs followed by cisplatin addition and measured after 72 hrs by MTT assay; format: functional; summary of the method: as §1
[26] = species on record: Homo sapiens; assay: Induction of apoptosis in human Cal27CisR cells assessed as increase in caspase 3/7 activation at 8 uM incubated for 24 hrs by Hoechst 33342 staining based fluorescence assay; format: functional, cell-based
[27] = test system: CAL-27; assay: Potentiation of cisplatin-induced apoptosis in human CAL27 cells assessed as increase in caspase 3/7 activation at 2.8 uM incubated for 24 hrs followed by cisplatin addition by Hoechst 33342 staining based fluorescence assay; format: functional, cell-based; summary of the method: as §3
[28] = target: T3, Protein deacetylase HDAC6 (Homo sapiens); assay: Inhibition of HDAC6 in human CAL27 cells assessed as increase in acetylated alpha-tubulin at 5 uM incubated for 24 hrs by immunoblot analysis; format: cell-based; conditions: CAL-27; summary of the method: as §2

Sequence of Histone deacetylase 2 (Q92769 whole entry): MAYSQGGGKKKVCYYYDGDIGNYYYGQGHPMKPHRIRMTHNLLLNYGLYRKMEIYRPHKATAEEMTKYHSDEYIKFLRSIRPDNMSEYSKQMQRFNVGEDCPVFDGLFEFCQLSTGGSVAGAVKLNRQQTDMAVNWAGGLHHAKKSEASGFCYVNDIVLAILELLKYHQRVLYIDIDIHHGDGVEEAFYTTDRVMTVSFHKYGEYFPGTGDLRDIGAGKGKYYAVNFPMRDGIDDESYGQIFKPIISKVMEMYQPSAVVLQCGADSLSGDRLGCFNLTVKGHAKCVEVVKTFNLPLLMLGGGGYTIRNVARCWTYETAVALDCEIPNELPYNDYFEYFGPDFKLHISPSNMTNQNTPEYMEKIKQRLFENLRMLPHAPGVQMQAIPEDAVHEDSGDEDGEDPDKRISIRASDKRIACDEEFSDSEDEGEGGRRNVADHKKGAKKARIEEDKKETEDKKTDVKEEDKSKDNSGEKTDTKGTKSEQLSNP
Sequence of Histone deacetylase 4 (P56524 whole entry): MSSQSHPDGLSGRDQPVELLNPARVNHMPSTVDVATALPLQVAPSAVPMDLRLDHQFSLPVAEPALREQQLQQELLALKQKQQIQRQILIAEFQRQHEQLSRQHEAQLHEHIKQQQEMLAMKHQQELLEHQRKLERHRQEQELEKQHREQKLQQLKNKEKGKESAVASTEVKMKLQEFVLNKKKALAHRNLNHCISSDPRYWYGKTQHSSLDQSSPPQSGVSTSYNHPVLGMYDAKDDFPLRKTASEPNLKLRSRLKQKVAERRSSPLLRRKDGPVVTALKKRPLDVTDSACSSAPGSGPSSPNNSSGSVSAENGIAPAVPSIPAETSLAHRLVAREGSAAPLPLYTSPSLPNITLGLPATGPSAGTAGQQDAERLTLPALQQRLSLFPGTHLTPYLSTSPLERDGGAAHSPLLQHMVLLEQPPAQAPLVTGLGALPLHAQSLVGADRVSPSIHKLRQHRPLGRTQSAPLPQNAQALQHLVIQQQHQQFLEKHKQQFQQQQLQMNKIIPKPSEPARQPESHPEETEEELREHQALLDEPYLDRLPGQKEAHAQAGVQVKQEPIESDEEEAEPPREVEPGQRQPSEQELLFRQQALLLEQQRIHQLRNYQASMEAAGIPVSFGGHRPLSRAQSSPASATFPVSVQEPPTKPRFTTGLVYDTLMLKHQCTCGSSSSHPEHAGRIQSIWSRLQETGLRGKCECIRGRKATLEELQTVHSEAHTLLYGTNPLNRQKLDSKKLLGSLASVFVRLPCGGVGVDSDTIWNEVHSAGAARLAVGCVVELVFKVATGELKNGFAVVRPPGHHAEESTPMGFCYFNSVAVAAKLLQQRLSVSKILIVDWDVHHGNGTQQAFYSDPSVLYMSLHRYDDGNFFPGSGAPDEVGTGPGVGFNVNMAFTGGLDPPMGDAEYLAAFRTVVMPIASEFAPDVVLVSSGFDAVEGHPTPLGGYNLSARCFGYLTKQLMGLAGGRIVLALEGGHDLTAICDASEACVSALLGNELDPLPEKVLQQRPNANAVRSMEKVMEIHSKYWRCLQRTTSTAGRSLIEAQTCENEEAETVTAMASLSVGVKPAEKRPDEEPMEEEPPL

IC50 [1] [µM]	Ki [2] [µM]	Ki [3] [µM]	Ki [5] [µM]	Ki [7] [µM]	IC50 [8] [µM]	Structure (SMILES)	IC50 [4] [µM]	IC50 [6] [µM]	other results
4.24	22.3	> 100	0.42	0.37	3.36	Cc1cc(C)cc(C(=O)NOCCCCC(=O)NO)c1	8.67	9.34	–
11	4.9	83.7	0.56	0.55	10.56	O=C(CCCCCONC(=O)c1cc(C(F)(F)F)cc(C(F)(F)F)c1)NO	15.8	30.5	–
14.5	18.9	> 100	0.35	1.36	12.7	O=C(CCCCCONC(=O)c1c(Cl)cncc1Cl)NO	28.1	68.4	–
0.17	4.81	> 100	0.05	0.08	0.55	Cc1cc(C)cc(C(=O)NOCCCCCC(=O)NO)c1	0.76	0.97	PF [9]: 3; Activity [10]: Active; inhibition [11]: Active; Activity [12]: Active; inhibition [13]: Active; Activity [14]: Active; PF [15]: 8.36; inhibition [16]: Active; Activity [17]: Active; inhibition [18]: Active
1.18	6.4	93.1	0.06	0.09	1.48	COc1cc(C(=O)NOCCCCCC(=O)NO)cc(OC)c1OC	3.07	13.8	Activity [19]: Active; PF [20]: 1.95; inhibition [21]: Active; inhibition [22]: Active; Activity [23]: Active; inhibition [24]: Active; PF [25]: 7.73; Activity [26]: Active; Activity [27]: Active; inhibition [28]: Active
